Screens (PubChem BioAssay)
NSD2 inh – NSD2 (human) methyltransferase inhibition; NSD2 peptide methylation, AlphaScreen, 120 min; inhibition, % at 12.5 µM; hit rate 0.54% among 310,000; AID 743445; in the data active = inhibition above about 50%
HGIII-sPLA2 inh – Blocks human group III sPLA2 activity; Q9NZ20; QFRET BODIPY PC-A2 liposome hydrolysis, fluorescence; inhibition, % at 12.2 µM; hit rate 0.56% among 370,000; AID 743126;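 active = inhibition above mean plus 3 SD of compounds lying within the high and low control bounds, cut at about 19% in these data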;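 note: 0% = median of test compound wells and 100% = no enzyme DMSO wells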
SR-BI DiI inh – blocks mouse SR-BI lipid uptake from DiI-HDL. Q61009. ldlA[mSR-BI] CHO cells, DiI-HDL uptake fluorescence, 3 h. inhibition, % at 12.5 µM. hit rate 0.96% among 320,000. AID 488896;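 active = mean replicate inhibition of at least 70% and a set share of replicates each scoring 70 or more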;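 note: 0% = median of neutral control wells and 100% = median of positive control wells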
Target sequence (Q61009 whole entry, looked up): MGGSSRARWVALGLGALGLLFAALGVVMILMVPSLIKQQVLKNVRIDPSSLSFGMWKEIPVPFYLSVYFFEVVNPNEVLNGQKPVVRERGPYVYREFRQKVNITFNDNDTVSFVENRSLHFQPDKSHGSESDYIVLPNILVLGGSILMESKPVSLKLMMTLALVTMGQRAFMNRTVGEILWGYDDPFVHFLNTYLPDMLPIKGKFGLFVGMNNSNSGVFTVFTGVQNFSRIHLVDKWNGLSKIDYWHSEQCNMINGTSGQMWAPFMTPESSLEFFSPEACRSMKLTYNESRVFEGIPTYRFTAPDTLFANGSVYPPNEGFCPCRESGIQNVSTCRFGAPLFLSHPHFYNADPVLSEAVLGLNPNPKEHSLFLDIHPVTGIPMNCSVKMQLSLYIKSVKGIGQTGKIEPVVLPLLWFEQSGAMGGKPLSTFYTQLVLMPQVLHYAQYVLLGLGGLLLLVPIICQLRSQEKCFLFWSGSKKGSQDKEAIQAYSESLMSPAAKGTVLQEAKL
Xi reactivation – X-chromosome reactivation activator; XiGFP mouse fibroblasts, % GFP-positive cells imaging, 3 d; cells co-treated with 5-aza-dC sensitizer; scaled so ellipticine positive control = 100%; activation, % at 7.58 µM; hit rate 0.055% among 360,000;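 active = mean normalized replicate activation at least 10% and every replicate at or above 10%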;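 note: 0% = median of on-plate neutral control wells and 100% = ellipticine 6 µM median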
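System: XiGFP fibroblasts, SV40-immortalized. Medium: DMEM plus 5-aza-dC sensitizer. Doses: single point. Timing: 3 d treatment, 15 min room-temperature fixation. Control set: ellipticine 6 µM.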
ARNT-TACC3 inh – disruptors of human ARNT/TACC3 interaction. Q9Y6A5. AlphaScreen His-ARNT PAS-B/GST-TACC3 binding, luminescence; TACC3 fragment carries E629A point mutation. inhibition, % at 9.99 µM. hit rate 0.66% among 390,000. AID 623870;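 active = mean inhibition of replicates at least 50% and at least half of replicates each reaching 50%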;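 note: 0% = complete ARNT plus TACC3 wells and 100% = ARNT alone without TACC3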
SR-BI uptake up – activators of SR-BI mediated HDL lipid uptake | CHO ldlA[mSR-BI] cells, DiI-HDL uptake fluorescence, 3 h; 100 = double the neutral-control signal | activation, % at 12.5 µM | hit rate 0.096% among 320,000;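 active = mean replicate activation of at least 60% and every replicate at or above 60%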;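 note: 0% = median plate neutral-control signal and 100% = twice that signal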
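Material: SR-BI-overexpressing, LDLR-lacking CHO cells; schedule: compound exposure 3 h, 37 °C; reagent: DiI-labelled HDL at 10 µg/mL final; technique: bottom-read fluorescence, 550/595 nm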
hGIII sPLA2 conf – human GIII-sPLA2 inhibition, confirmation; shares compounds with HGIII-sPLA2 inh; recombinant hGIII-sPLA2, BODIPY PC-A2 QFRET fluorescence; inhibition, % at 12.2 µM; hit rate 34% among 2,000;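 active = mean inhibition across triplicates above the hit cutoff set in the earlier primary screen, cut at about 19% in these data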;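 note: 0% = enzyme with DMSO and 100% = DMSO wells lacking enzyme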
535nm interf – counter-screen for HGIII-sPLA2 inhibitors: 535nm fluorescence interference; shares compounds with HGIII-sPLA2 inh; BODIPY FL product fluorescence interference, QFRET; inhibition, % at 12.2 µM; hit rate 8.5% among 2,000; AID 743282;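 active = average inhibition above the solvent-only control mean plus 3 SD, cut at about 6% in these data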;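 note: 0% = DMSO with substrate plus product and 100% = DMSO with substrate alone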
* = called active by the depositor. Most compounds without a hit are left out; they make up all but 2% or so of the library.

Results for Cc1cccc(NC(=O)CN2CCN(C(=O)C3CCC3)CC2)c1C ?
NSD2 inh: 2; HGIII-sPLA2 inh: 21*; SR-BI DiI inh: -10; Xi reactivation: 0; ARNT-TACC3 inh: -1; SR-BI uptake up: 10; hGIII sPLA2 conf: -7; 535nm interf: -5

Results for Cc1cc(OC(=O)c2cccc(C(F)(F)F)c2)c([N+](=O)[O-])c(=O)[nH]1 ?
HGIII-sPLA2 inh: 22*; SR-BI DiI inh: -10; Xi reactivation: 0; ARNT-TACC3 inh: -10; SR-BI uptake up: 10; hGIII sPLA2 conf: -4; 535nm interf: -4

How did Cc1ccc(-n2c(SCC(=O)NNC(=S)Nc3ccccc3)nc3ccccc3c2=O)cc1 do in these assays?
NSD2 inh: -1; HGIII-sPLA2 inh: 30*; Xi reactivation: 0; ARNT-TACC3 inh: 7; hGIII sPLA2 conf: 26*; 535nm interf: 2

How did C[C@H]1CN([C@@H](C)CO)C(=O)c2ccccc2-c2ccccc2CO[C@H]1CN(C)C(=O)Nc1ccnc(N2CCOCC2)c1 do in these assays?
Xi reactivation: 0; ARNT-TACC3 inh: 7

Results for CC1N(C)c2cc(NC(=O)c3ccco3)c(P(=O)(Nc3ccc([N+](=O)[O-])cc3)N3CCOCC3)cc2C1(C)C (configuration not stated) ?
NSD2 inh: 3; HGIII-sPLA2 inh: -8; SR-BI DiI inh: 10; Xi reactivation: 1; ARNT-TACC3 inh: 3; SR-BI uptake up: -10

How did Cc1nn(C)c(-c2n[nH]c(=S)n2Cc2ccco2)c1Cl do in these assays?
NSD2 inh: 7; HGIII-sPLA2 inh: 20*; SR-BI DiI inh: 11; Xi reactivation: 0; ARNT-TACC3 inh: -5; SR-BI uptake up: -11; hGIII sPLA2 conf: 22*; 535nm interf: -1

What do the screens show for `CCCOc1cccc(OCC(=O)Nc2nc3ccccc3[nH]2)c1`?
NSD2 inh: 4; HGIII-sPLA2 inh: 25*; SR-BI DiI inh: 3; Xi reactivation: 0; ARNT-TACC3 inh: 3; SR-BI uptake up: -3; hGIII sPLA2 conf: 14; 535nm interf: -3

Results for c1ccc(NCCc2ccccn2)cc1 ?
NSD2 inh: -2; HGIII-sPLA2 inh: 6; SR-BI DiI inh: -9; Xi reactivation: 0; ARNT-TACC3 inh: 6; SR-BI uptake up: 9

Results for O=C(C[C@@H]1C[C@H]2c3cc(NC(=O)Nc4ccccc4F)ccc3O[C@H]2[C@H](CO)O1)NCC1CC1 ?
Xi reactivation: 0; ARNT-TACC3 inh: 9

What do the screens show for `S=C(NCc1ccco1)N/N=C/c1ccncc1`?
NSD2 inh: 0; HGIII-sPLA2 inh: 3; SR-BI DiI inh: -45; Xi reactivation: 0; ARNT-TACC3 inh: 0; SR-BI uptake up: 45

What do the screens show for `O=C(NC(=S)NCCN1CCOCC1)c1ccc(Cl)cc1Cl`?
NSD2 inh: 0; HGIII-sPLA2 inh: 21*; ARNT-TACC3 inh: 3; hGIII sPLA2 conf: 12; 535nm interf: -7

Results for N/C(=N\OC(=O)COc1ccc(Br)cc1)c1ccncc1 ?
NSD2 inh: 0; HGIII-sPLA2 inh: 20*; SR-BI DiI inh: -62; Xi reactivation: 0; SR-BI uptake up: inconclusive; hGIII sPLA2 conf: -1; 535nm interf: -10

What do the screens show for `CCCOC(=O)C1=C(C)NC2=C(C(=O)CCC2)C1c1ccc(N(C)C)cc1` (configuration not stated)?
NSD2 inh: 9; HGIII-sPLA2 inh: 11; SR-BI DiI inh: 26; ARNT-TACC3 inh: 1; SR-BI uptake up: -26

What do the screens show for `COc1cccc2sc(NNC(=O)C3COc4ccccc4O3)nc12` (configuration not stated)?
NSD2 inh: 0; HGIII-sPLA2 inh: 22*; SR-BI DiI inh: -6; Xi reactivation: 0; ARNT-TACC3 inh: 10; SR-BI uptake up: 6; hGIII sPLA2 conf: 24*; 535nm interf: -3

Results for COc1ccc(C=NNC(=O)CCCC(=O)NN=Cc2ccc(OC)c(OC)c2)cc1OC ?
NSD2 inh: -2; HGIII-sPLA2 inh: 4; SR-BI DiI inh: 17; Xi reactivation: 0; ARNT-TACC3 inh: -1; SR-BI uptake up: -17

Results for Cc1ccc(NNC(=O)c2ccc(Cl)cc2)nn1 ?
NSD2 inh: -2; HGIII-sPLA2 inh: 47*; SR-BI DiI inh: -4; Xi reactivation: 0; ARNT-TACC3 inh: -3; SR-BI uptake up: 4; hGIII sPLA2 conf: 73*; 535nm interf: 74*

How did OCCCNc1nc(-c2ccc(Cl)cc2)nnc1-c1ccccc1 do in these assays?
NSD2 inh: 3; HGIII-sPLA2 inh: -8; SR-BI DiI inh: 24; Xi reactivation: 0; ARNT-TACC3 inh: -10; SR-BI uptake up: -24

What do the screens show for `CC(C)NC(=O)Nc1ccc2c(c1)C(=O)N([C@H](C)CO)C[C@@H](C)[C@H](CN(C)S(=O)(=O)c1cn(C)cn1)OCCCC[C@@H](C)O2`?
Xi reactivation: 0; ARNT-TACC3 inh: -8

What do the screens show for `CC(=O)Nc1ccc(N2CCOCC2)c(S(=O)(=O)Nc2ccccc2Cl)c1`?
NSD2 inh: 2; HGIII-sPLA2 inh: -4; Xi reactivation: 0

How did S=C(Nc1ccccc1)N1CCCN1c1ccccc1 do in these assays?
HGIII-sPLA2 inh: 20*; SR-BI DiI inh: -11; Xi reactivation: 0; ARNT-TACC3 inh: 0; SR-BI uptake up: 11; hGIII sPLA2 conf: 4; 535nm interf: -8

What do the screens show for `CC(C)c1ccccc1NC(=S)NCC1(N(C)C)CCCCC1`?
NSD2 inh: 2; HGIII-sPLA2 inh: 20*; SR-BI DiI inh: 8; Xi reactivation: 0; ARNT-TACC3 inh: 5; SR-BI uptake up: -8; hGIII sPLA2 conf: 26*; 535nm interf: -8

How did N#Cc1c(C(F)(F)F)cc(-c2ccco2)nc1SCc1ccccn1 do in these assays?
NSD2 inh: -5; HGIII-sPLA2 inh: 20*; SR-BI DiI inh: 30; ARNT-TACC3 inh: -3; SR-BI uptake up: -30; hGIII sPLA2 conf: 6; 535nm interf: -11

How did Cc1ccc(-n2c(SCC(=O)Nc3ccc4c(c3)OCCO4)nnc2-c2cccnc2)cc1 do in these assays?
NSD2 inh: -2; HGIII-sPLA2 inh: -5

What do the screens show for `COc1ccc(C(=O)NC(=S)Nc2ccc(N3CCN(C(C)=O)CC3)cc2)cc1[N+](=O)[O-]`?
NSD2 inh: 2; HGIII-sPLA2 inh: 21*; Xi reactivation: 0; ARNT-TACC3 inh: 3; hGIII sPLA2 conf: 10; 535nm interf: -18
